Test system: HIV-1HXB2
Test: Replication assay
Type: cell-based
Conditions: at concentrations below 10 µM; MT-4 Luc system
In short: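 MT-4 cells stably transduced with a firefly luciferase cassette by a murine leukemia viral vector, constitutively expressing luciferase. 1 × 10^3 cells per well infected with HIV-1 HXB2 alongside various peptide concentrations. Cells lysed at 6–7 days post-infection; luciferase activity measured as chemiluminescence, in relative luciferase units. A retained signal indicates protection from virus-induced death; a drop indicates cytotoxicity.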

Substance: Ac-QIFEHLAGIIQILRFLRI-R8-NH2 [control peptide isomer of 5]
- anti-HIV activity (in words): did not show anti-HIV activity

From publication PMC4486254 (Bioorganic & medicinal chemistry, 2010)
